Assay [1] deals with Angiotensin II receptor (Rattus norvegicus) (UniProt P29089+P25095+P35351). The experiment in a line: In vivo blood pressure increase produced by a 1 ug bolus i.v. It counts as functional, organism-based. In outline: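 Rat blood pressure assay (Regoli et al.); agonist activity read as the mmHg rise in blood pressure after a 1 μg intravenous bolus of compound.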
Assay [2] has as its system Angiotensin II receptor (Oryctolagus cuniculus). Kind of assay: Angiotensin II-like agonist activity, measured in the in vitro rabbit aorta strip assay.
Assay [3] has as its system Rattus norvegicus. Kind of assay: Residual ANG II-like antagonist activity, ID50 was measured in vivo, in the rat blood pressure assay; + means slight antagonist effect. The assay is classed as functional, organism-based. The settings on record: filed as antagonist.
The species entered for assay [4] is Rattus norvegicus. Kind of assay: Antagonist activity pA2, was measured in the in vitro rat uterus strip assay. As to conditions: read-out: pA2 (converted). It counts as functional.
For assay [5], the system named is Rattus norvegicus. Kind of assay: Residual ANG II-like antagonist activity, ID50 was measured in vivo, in the rat blood pressure assay. The assay is classed as functional.
For assay [6], the species on record is Oryctolagus cuniculus. The experiment in a line: Antagonist activity pA2, was measured in the in vitro rabbit aorta strip assay. The assay is classed as functional. The settings on record: read-out: pA2 (converted). The method in brief: (§1)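 Isolated rabbit aorta strip (method of Rioux et al.); pA2 against the ANG II dose-response curve, determined at low antagonist doses within the competitive-inhibition range.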

Assay [7] has as its system Rattus norvegicus. The experiment in a line: Residual ANG II-like antagonist activity, ID50 was measured in vivo, in the rat blood pressure assay; Partial angonist. It counts as functional, organism-based. The settings on record: filed as partial agonist.
The species named for assay [8] is Oryctolagus cuniculus. Kind of assay: Antagonist activity pA2, was measured in the in vitro rabbit aorta strip assay; + = mixed agonist-antagonist effects seen above 100n g/mL. The assay is classed as functional. In outline: as §1
The species named for assay [9] is Oryctolagus cuniculus. The experiment in a line: Agonist, ''ANG II-like'' activity was measured in the in vitro rabbit aorta strip assay; + = mixed agonist-antagonist effects seen above 100n g/mL. The assay is classed as functional. In outline:
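Isolated rabbit aorta strip (method of Rioux et al.); contractile agonist activity expressed as percent of the response to ANG II.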

Where a SMILES comes first, the peptide text is derived from it. [ ]: non-standard residue; d: D form. Phe(4-NO2) = N[C@@H](Cc1ccc([N+](=O)[O-])cc1)C(=O)O; Phe(4-F) = N[C@@H](Cc1ccc(F)cc1)C(=O)O; Phe(4-I) = N[C@@H](Cc1ccc(I)cc1)C(=O)O; Sar = CNCC(=O)O A value given as a limit tells only on which side of the number the result lay.

Regarding H-DRVFIHPF-OH, the Blood pressure in assay [1] is 20 mmHg. The compound further registered an Activity in assay [2] of 11%. Further, the ID50 result in the assay with Rattus norvegicus [3] is “Partial antagonist”.
For the compound `CC[C@H](C)[C@H](NC(=O)[C@@H]1CCCN1C(=O)[C@H](Cc1c[nH]cn1)NC(=O)[C@@H](NC(=O)[C@H](Cc1ccc(O)cc1)NC(=O)[C@@H](NC(=O)[C@H](CCCN=C(N)N)NC(=O)[C@@H](N)CC(=O)O)C(C)C)[C@@H](C)CC)C(=O)O`, the Kb in the assay filed under Rattus norvegicus [4] was 5.01 nM.
As to `CCOc1ccc(C[C@H](NC(=O)[C@@H](NC(=O)[C@H](CCCN=C(N)N)NC(=O)CNC)C(C)C)C(=O)N[C@H](C(=O)N[C@@H](Cc2c[nH]cn2)C(=O)N2CCC[C@H]2C(=O)N[C@@H](Cc2ccccc2)C(=O)O)[C@@H](C)CC)cc1`, the Kb in the assay filed under Rattus norvegicus [4] was > 1000 nM. The compound further displayed a Blood pressure in assay [1] of 2.5 mmHg. This compound also showed an Activity in assay [2] of 0.1%. Moreover, in the assay on Rattus norvegicus [5], the ID50 is listed as 150 ng min-1 rat-1.
Compound `CC[C@H](C)[C@H](NC(=O)[C@H](Cc1ccc(I)cc1)NC(=O)[C@@H](NC(=O)[C@H](CCCN=C(N)N)NC(=O)CNC)C(C)C)C(=O)N[C@@H](Cc1c[nH]cn1)C(=O)N1CCC[C@H]1C(=O)N[C@@H](Cc1ccccc1)C(=O)O` (H-[Sar]RV[Phe(4-I)]IHPF-OH) returned a Blood pressure in [1] of 80 mmHg. The Activity in assay [2] stood at 0%. In the assay listed under Oryctolagus cuniculus [6], the Kb is 251 nM. Moreover, the ID50 entry with Rattus norvegicus [7] was “Partial agonist”.
Regarding H-DRVFIHPY-OH, the Kb in the assay listed under Rattus norvegicus [4] was 240 nM.
Same read-out and setting: with `CC[C@H](C)[C@H](NC(=O)[C@H](Cc1ccc(F)cc1)NC(=O)[C@@H](NC(=O)[C@H](CCCN=C(N)N)NC(=O)[C@@H](N)CC(=O)O)C(C)C)C(=O)N[C@@H](Cc1c[nH]cn1)C(=O)N1CCC[C@H]1C(=O)N[C@@H](Cc1ccccc1)C(=O)O` (H-DRV[Phe(4-F)]IHPF-OH) the figure was 501 nM.
Consider `CC[C@H](C)[C@H](NC(=O)[C@H](Cc1ccc([N+](=O)[O-])cc1)NC(=O)[C@@H](NC(=O)[C@H](CCCN=C(N)N)NC(=O)CNC)C(C)C)C(=O)N[C@@H](Cc1c[nH]cn1)C(=O)N1CCC[C@H]1C(=O)N[C@@H](Cc1ccccc1)C(=O)O` (H-[Sar]RV[Phe(4-NO2)]IHPF-OH), for which the pA2 result in the assay listed under Oryctolagus cuniculus [8] is “mixed agonist-antagonist effects seen above 100n g/mL”. Also, the Activity result in the assay filed under Oryctolagus cuniculus [9] is on record as “mixed agonist-antagonist effects seen above 100n g/mL”.
As to H-DRVYIHPC-OH, the Kb in the assay listed under Rattus norvegicus [4] is 6.03 nM.

The values above are taken from ChEMBL document CHEMBL1124503, “The role of position 4 in angiotensin II antagonism: a structure-activity study” (J Med Chem, 1989).
